The test system of data set [1] is Brain. The data set can be described thus: Biodistribution in ddY mouse brain assessed as radioactivity at 0.5 uCi, iv after 2 mins. Type of data set: ADME, organism-based. The note with it: in vivo. Put shortly: (§1)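 Normal mice given no-carrier-added 125I-labelled tracer (HPLC-purified) by intravenous injection, then sampled at 2, 10, 30 and 60 min. Radioactivity expressed as % injected dose per gram of tissue, and per whole organ for stomach. Values are mean (SD) of 3–5 animals per time point.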

Data set [2] can be described thus: Binding affinity at amyloid peptide plaques. More on the design: species or system Homo sapiens. Put shortly: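 Saturation binding to synthetic Aβ(1–40) aggregates (57 nM final), pre-aggregated at 0.5 mg/mL in pH 7.4 10 mM sodium phosphate/1 mM EDTA, 37 °C, 42 h with shaking. Radioiodinated ligand 1–125 nM final (made by mixing with cold compound), in 10% ethanol, 3 h at room temperature. Filtered on GF/B, bound 125I gamma-counted. Nonspecific binding defined with 1 µM cold ligand. Kd by Scatchard analysis.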

The subject of data set [3] is Brain. Kind of data set: Biodistribution in ddY mouse brain assessed as radioactivity at 0.5 uCi, iv after 60 mins. Type of data set: ADME, organism-based. The following applies: in vivo, 30 min, in the assay text read “after 30 mins” for “after 60 mins”. Put shortly: as §1
The subject of data set [4] is Heart. The data set can be described thus: Biodistribution in ddY mouse heart assessed as radioactivity at 0.5 uCi, iv after 2 mins. The note with it: in vivo. Type of data set: ADME, organism-based. The method in brief: as §1
Data set [5] relates to Stomach. Kind of data set: Biodistribution in ddY mouse stomach assessed as radioactivity at 0.5 uCi, iv after 2 mins. It counts as ADME, organism-based. The following applies: in vivo. The method in brief: as §1
The test system of data set [6] is Pancreas. The data set can be described thus: Biodistribution in ddY mouse pancreas assessed as radioactivity at 0.5 uCi, iv after 2 mins. It counts as ADME, organism-based. The note with it: in vivo. The method in brief: as §1
Data set [7] deals with Kidney. The data set can be described thus: Biodistribution in ddY mouse kidney assessed as radioactivity at 0.5 uCi, iv after 30 mins. Type of data set: ADME, organism-based. The following applies: in vivo, 0.5 h. Put shortly: as §1
Data set [8] has as its system Spleen. Kind of data set: Biodistribution in ddY mouse spleen assessed as radioactivity at 0.5 uCi, iv after 10 mins. It counts as ADME, organism-based. The note with it: in vivo. The method in brief:
as §1

Data set [9] deals with Stomach. The data set can be described thus: Biodistribution in ddY mouse stomach assessed as radioactivity at 0.5 uCi, iv after 30 mins. It counts as ADME, organism-based. The note with it: in vivo, 0.5 h. Put shortly: as §1
Data set [10] has as its system Pancreas. The data set can be described thus: Biodistribution in ddY mouse pancreas assessed as radioactivity at 0.5 uCi, iv after 10 mins. It counts as ADME, organism-based. The following applies: in vivo. The method in brief:
as §1

Data set [11] has as its system Heart. Kind of data set: Biodistribution in ddY mouse heart assessed as radioactivity at 0.5 uCi, iv after 30 mins. It counts as ADME, organism-based. The note with it: in vivo, 0.5 h. The method in brief: as §1
Data set [12] concerns Stomach. Kind of data set: Biodistribution in ddY mouse stomach assessed as radioactivity at 0.5 uCi, iv after10 mins. The note with it: in vivo, 10 min. It counts as ADME, organism-based. Put shortly: as §1
In data set [13] the test system is Brain. Kind of data set: Biodistribution in ddY mouse brain assessed as radioactivity at 0.5 uCi, iv after 30 mins. It counts as ADME, organism-based. The following applies: in vivo, 0.5 h. The method in brief:
as §1

Data set [14] relates to Blood. The data set can be described thus: Biodistribution in ddY mouse blood assessed as radioactivity at 0.5 uCi, iv after30 mins. It counts as ADME, organism-based. The following applies: in vivo, 0.5 h. Put shortly:
as §1

Data set [15] has as its system Brain. Kind of data set: Biodistribution in ddY mouse brain assessed as radioactivity at 0.5 uCi, iv after 10 mins. It counts as ADME, organism-based. The following applies: in vivo. The method in brief:
as §1

In data set [16] the test system is Spleen. The data set can be described thus: Biodistribution in ddY mouse spleen assessed as radioactivity at 0.5 uCi, iv after 2 mins. The following applies: in vivo. Type of data set: ADME, organism-based. Put shortly: as §1
For data set [17], the system named is Pancreas. The data set can be described thus: Biodistribution in iv dosed ddY mouse pancreas assessed as radioactivity after 30 mins. The note with it: in vivo, 0.5 h. Type of data set: ADME, organism-based. Put shortly:
as §1

Data set [18] has as its system Kidney. Kind of data set: Biodistribution in ddY mouse kidney assessed as radioactivity at 0.5 uCi, iv after 2 mins. The following applies: in vivo. Type of data set: ADME, organism-based. Put shortly:
as §1

The test system of data set [19] is Blood. The data set can be described thus: Biodistribution in ddY mouse blood assessed as radioactivity at 0.5 uCi, iv after 10 mins. Type of data set: ADME, organism-based. The note with it: in vivo. Put shortly:
as §1

Data set [20] deals with Liver. Kind of data set: Biodistribution in ddY mouse liver assessed as radioactivity at 0.5 uCi, iv after 30 mins. It counts as ADME, organism-based. The following applies: in vivo, 0.5 h. The method in brief: as §1
For data set [21], the system named is Kidney. The data set can be described thus: Biodistribution in ddY mouse kidney assessed as radioactivity at 0.5 uCi, iv after 10 mins. It counts as ADME, organism-based. The following applies: in vivo. Put shortly: as §1
In data set [22] the test system is Heart. The data set can be described thus: Biodistribution in ddY mouse heart assessed as radioactivity at 0.5 uCi, iv after 10 mins. It counts as ADME, organism-based. The note with it: in vivo. The method in brief: as §1
Data set [23] relates to Blood. Kind of data set: Biodistribution in ddY mouse blood assessed as radioactivity at 0.5 uCi, iv after 2 mins. The note with it: in vivo. Type of data set: ADME, organism-based. Put shortly:
as §1

For data set [24], the system named is Spleen. The data set can be described thus: Biodistribution in ddY mouse spleen assessed as radioactivity at 0.5 uCi, iv after 30 mins. It counts as ADME, organism-based. The following applies: in vivo, 0.5 h. Put shortly:
as §1

Data set [25] has as its system Liver. Kind of data set: Biodistribution in ddY mouse liver assessed as radioactivity at 0.5 uCi, iv after 10 mins. Type of data set: ADME, organism-based. The note with it: in vivo. The method in brief:
as §1

The nature of data set [26]: Partition coefficient, log P at pH 7.4. Type of data set: physicochemical. The note with it: octanol/water. The method in brief: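 HPLC-purified radioiodinated tracer partitioned between 3 mL 1-octanol and 3 mL 0.1 M phosphate buffer pH 7.4. Vortexed 3 min at room temperature, then centrifuged 5 min. 0.5 mL samples from each layer well-counted. Ratio taken of octanol to buffer cpm/0.5 mL. Octanol layer re-partitioned until values were consistent. Done in triplicate and repeated three times.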

In data set [27] the test system is Liver. Kind of data set: Biodistribution in ddY mouse liver assessed as radioactivity at 0.5 uCi, iv after 2 mins. The following applies: in vivo. Type of data set: ADME, organism-based. Put shortly:
as §1

Data set [28] has as its system Intestine. The data set can be described thus: Biodistribution in ddY mouse intestine assessed as radioactivity at 0.5 uCi, iv after 30 mins. Type of data set: ADME, organism-based. The following applies: in vivo, 0.5 h. The method in brief: as §1
Data set [29] has as its system Intestine. Kind of data set: Biodistribution in ddY mouse intestine assessed as radioactivity at 0.5 uCi, iv after10 mins. The following applies: in vivo, 10 min. It counts as ADME, organism-based. Put shortly:
as §1

Data set [30] deals with Intestine. The data set can be described thus: Biodistribution in ddY mouse intestine assessed as radioactivity at 0.5 uCi, iv after 2 mins. The note with it: in vivo. Type of data set: ADME, organism-based. The method in brief:
as §1

Structures are written as SMILES.

Usually Ki stands for a measure of affinity in units of concentration, obtained from inhibition or displacement. In the case of `CN(C)c1ccc(-c2cn3cc([125I])ccc3n2)cc1`, the Drug uptake in data set [1] is 2.88%; in data set [3], 0.26 % ID/g. Also, the Ki in data set [2] worked out at […].
One may read the Kd as the concentration at which binding is half-saturated. A high value points to weaker binding. Broadly, the logD is lipophilicity at a set pH, counting ionised and neutral species. A low value points to a more hydrophilic compound. With `CN(C)c1ccc(/C=C/c2cc(=O)c3cc([125I])ccc3o2)cc1`, the Drug uptake in [4] stood at 6.25 % ID/g; in [5], 0.7 %ID; in data set [6], 3.02 % ID/g; in [7], 3.69 % ID/g; in data set [8], 2.01 % ID/g; in data set [9] it was 1.23 %ID. Moreover, the Drug uptake amounted to 2.73 % ID/g in [10]; 1.27 % ID/g in [11]; 1.14 %ID in data set [12]; 1.37 % ID/g in data set [13]; 1.13 % ID/g in data set [14]; 1.76 % ID/g in [15]. Besides, the Drug uptake in [1] was found to be 1.14 % ID/g; in [16], 2.43 % ID/g; in [17], 1.34 % ID/g; in data set [18], 6.7 % ID/g; in data set [19] it was 1.44 % ID/g; in data set [20], 7.72 % ID/g. The Drug uptake was 4.51 % ID/g in data set [21]; 1.75 % ID/g in [22]; 2.62 % ID/g in data set [23]; 1.38 % ID/g in data set [24]; 10.15 % ID/g in data set [25]; 11.17 % ID/g in data set [27]. Also, the Drug uptake was 12.68 % ID/g in data set [28], 4.95 % ID/g in data set [29] and 1.45 % ID/g in [30]. Also, the Kd in data set [2] came to 8.7 nM. The logD in data set [26] amounted to 2.65.

For the origin of these results see ChEMBL document CHEMBL1144491, “Synthesis and characterization of styrylchromone derivatives as beta-amyloid imaging agents” (Bioorg Med Chem, 2007).
